Assay results from article PMC3278212 (Bioorganic & medicinal chemistry letters, 2012).

Key:
IIIB strain of HIV-1 = format: cell-based; details: HIV-1 IIIB, MT-2 cells
MT-2 human T-cells = assay: Cytotoxicity: inhibition of MT-2 cell growth, MTT; format: cell-based; details: MT-2 cells
In short: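 Run alongside the HIV-1 IIIB protection assay in MT-2 human T-cells, with the MTT colorimetric method as read-out. CC50 is the concentration that inhibits MT-2 cell growth by 50%, obtained at the same time as the EC50 for protection of infected cells.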

Row | Compound | anti-viral activity below CC50 level (IIIB strain of HIV-1) | cytotoxicity (MT-2 human T-cells) [µM]
1 | COc1nc(NCCCNc2nc(Nc3ccc(C#N)c(OCC=C(C)C)c3)nc(OC)n2)nc(Nc2ccc(C#N)c(OCC=C(C)C)c2)n1 [Compound 6f] | did not show anti-viral activity below their CC50 levels | 
2 | COc1nc(Nc2ccc(C#N)c(OCC=C(C)C)c2)nc(OCCOc2nc(Nc3ccc(C#N)c(OCC=C(C)C)c3)nc(OC)n2)n1 [Compound 6a] |  | 20 to 40
3 | COc1nc(NCCNc2nc(Nc3ccc(C#N)c(OCC=C(C)C)c3)nc(OC)n2)nc(Nc2ccc(C#N)c(OCC=C(C)C)c2)n1 [Compound 6e] | did not show anti-viral activity below their CC50 levels | 
4 | COc1nc(Nc2ccc(C#N)c(OCC=C(C)C)c2)nc(OCCCOc2nc(Nc3ccc(C#N)c(OCC=C(C)C)c3)nc(OC)n2)n1 [Compound 6b] |  | 20 to 40
